Reference: ChEMBL document CHEMBL1138040, “Activation of murine RNase L by isopolar 2'-phosphonate analogues of 2',5' oligoadenylates” (J Med Chem, 2006)

Legend:
[1] = target: T1, 2-5A-dependent ribonuclease (Mus musculus) (UniProt Q05921); assay: Displacement of pA4[32P]pCp from mouse spleen RNase L at 1 uM; assay type: tissue-based
T1 sequence (whole entry): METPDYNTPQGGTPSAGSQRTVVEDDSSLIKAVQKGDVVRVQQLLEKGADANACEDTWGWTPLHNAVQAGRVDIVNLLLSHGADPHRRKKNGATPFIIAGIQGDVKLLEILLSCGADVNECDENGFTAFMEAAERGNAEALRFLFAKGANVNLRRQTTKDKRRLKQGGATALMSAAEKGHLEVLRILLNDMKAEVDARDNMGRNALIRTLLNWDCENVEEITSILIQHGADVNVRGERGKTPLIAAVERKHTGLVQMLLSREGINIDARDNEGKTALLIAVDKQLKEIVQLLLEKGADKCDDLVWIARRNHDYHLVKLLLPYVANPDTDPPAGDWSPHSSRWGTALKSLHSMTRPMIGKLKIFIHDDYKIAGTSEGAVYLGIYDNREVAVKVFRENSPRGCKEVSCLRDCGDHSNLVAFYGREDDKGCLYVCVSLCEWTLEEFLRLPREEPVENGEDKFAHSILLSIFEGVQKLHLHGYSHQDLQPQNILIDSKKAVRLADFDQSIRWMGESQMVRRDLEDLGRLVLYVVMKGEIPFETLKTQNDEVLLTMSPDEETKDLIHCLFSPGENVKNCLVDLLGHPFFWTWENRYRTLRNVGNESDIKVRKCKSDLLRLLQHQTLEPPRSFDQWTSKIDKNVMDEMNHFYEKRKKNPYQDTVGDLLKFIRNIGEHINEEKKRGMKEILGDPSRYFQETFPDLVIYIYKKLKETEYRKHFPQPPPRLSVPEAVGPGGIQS
How it was run: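 Competitive radiobinding using 20 µL male BALB/c mouse spleen 126 000g supernatant; oligoadenylate at 1 µM final with about 0.4 nM pA4-[32P]pCp in 25 µL. Held 60 min at 4 °C, filtered through nitrocellulose, washed with Tris pH 7.6/KCl/MgCl2/glycerol, bound radioactivity counted by scintillation. Triplicates; percent binding relative to natural pA4.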

[2] = target: T2, 2-5A-dependent ribonuclease (Mus musculus, UniProt Q05921); assay: Binding to mouse RNase L assessed as displacement of pA4-[32P]pCp
T2 sequence (Q05921 whole entry): T1 sequence (whole entry)

[3] = Half life in mouse spleen at 4 degreeC; assay type: ADME
How it was run: (§1)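 Oligoadenylate (2.5 nmol) mixed with 9 µL soluble mouse spleen 126 000g supernatant, kept at 4 °C. Sampled periodically: diluted with aqueous 0.1% TFA, spun 14 000g 10 min, run on C18 RP-HPLC (acetonitrile gradient in 0.1% TFA, 260 nm). Intact and degradation peaks integrated to follow degradation over time.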

[4] = species: Mus musculus; assay: Stability in mouse spleen assessed as ability to resist degradation by nuclease; assay type: ADME; how it was run: as §1

SMILES	Activity [1]	other results
Nc1ncnc2c1ncn2[C@@H]1O[C@H](COP(=O)(O)O[C@H]2[C@H](O)[C@@H](COP(=O)(O)O[C@H]3[C@H](O)[C@@H](COP(=O)(O)O[C@H]4[C@H](O)[C@@H](COP(=O)(O)O)O[C@H]4n4cnc5c(N)ncnc54)O[C@H]3n3cnc4c(N)ncnc43)O[C@H]2n2cnc3c(N)ncnc32)[C@@H](O)[C@H]1OP(=O)(O)O	0%	–
Nc1ncnc2c1ncn2[C@@H]1O[C@H](COP(=O)(O)O[C@H]2[C@H](O)[C@@H](COP(=O)(O)O[C@H]3[C@H](O)[C@@H](COP(=O)(O)O[C@@H]4[C@H](O)[C@@H](COP(=O)(O)O)O[C@H]4n4cnc5c(N)ncnc54)O[C@H]3n3cnc4c(N)ncnc43)O[C@H]2n2cnc3c(N)ncnc32)[C@@H](O)[C@H]1OP(=O)(O)O	33%	–
Nc1ncnc2c1ncn2[C@@H]1O[C@H](COP(=O)(O)O)[C@H](O)[C@H]1OP(=O)(O)OC[C@H]1O[C@@H](n2cnc3c(N)ncnc32)[C@H](OP(=O)(O)OC[C@H]2O[C@@H](n3cnc4c(N)ncnc43)[C@H](OP(=O)(O)O)[C@@H]2O)[C@@H]1O	64%	–
Nc1ncnc2c1ncn2[C@@H]1O[C@H](COP(=O)(O)O[C@@H]2[C@H](O)[C@@H](COP(=O)(O)O[C@@H]3[C@H](O)[C@@H](COP(=O)(O)O)O[C@H]3n3cnc4c(N)ncnc43)O[C@H]2n2cnc3c(N)ncnc32)[C@@H](O)[C@H]1OP(=O)(O)O	39%	–
Nc1ncnc2c1ncn2[C@@H]1O[C@H](COP(=O)(O)O[C@@H]2[C@H](O)[C@@H](COP(=O)(O)O[C@H]3[C@H](O)[C@@H](COP(=O)(O)O)O[C@H]3n3cnc4c(N)ncnc43)O[C@H]2n2cnc3c(N)ncnc32)[C@@H](O)[C@H]1OP(=O)(O)O	49%	–
Nc1ncnc2c1ncn2[C@@H]1O[C@H](COP(=O)(O)O[C@H]2[C@H](O)[C@@H](COP(=O)(O)O[C@H]3[C@H](O)[C@@H](COP(=O)(O)O)O[C@H]3n3cnc4c(N)ncnc43)O[C@H]2n2cnc3c(N)ncnc32)[C@@H](O)[C@H]1OP(=O)(O)O	0%	–
Nc1ncnc2c1ncn2[C@@H]1O[C@H](COP(=O)(O)O[C@@H]2[C@H](O)[C@@H](COP(=O)(O)O)O[C@H]2n2cnc3c(N)ncnc32)[C@H](O)[C@H]1OP(=O)(O)OC[C@H]1O[C@@H](n2cnc3c(N)ncnc32)[C@H](OP(=O)(O)O)[C@@H]1O	41%	–
Nc1ncnc2c1ncn2[C@@H]1O[C@H](COP(=O)(O)O[C@H]2[C@H](O)[C@@H](COP(=O)(O)O[C@@H]3[C@H](O)[C@@H](COP(=O)(O)O)O[C@H]3n3cnc4c(N)ncnc43)O[C@H]2n2cnc3c(N)ncnc32)[C@@H](O)[C@H]1OP(=O)(O)O	33%	–
Nc1ncnc2c1ncn2[C@@H]1O[C@H](COP(=O)(O)O)[C@H](O)[C@H]1OP(=O)(O)OC[C@H]1O[C@@H](n2cnc3c(N)ncnc32)[C@H](OP(=O)(O)OC[C@H]2O[C@@H](n3cnc4c(N)ncnc43)[C@H](OP(=O)(O)O)[C@@H]2O)[C@H]1O	45%	–

More lines, main results first:

Activity [1]	SMILES	other results
51%	Nc1ncnc2c1ncn2[C@@H]1O[C@H](COP(=O)(O)O[C@H]2[C@H](O)[C@@H](COP(=O)(O)O[C@@H]3[C@H](O)[C@@H](COP(=O)(O)O[C@H]4[C@H](O)[C@@H](COP(=O)(O)O)O[C@H]4n4cnc5c(N)ncnc54)O[C@H]3n3cnc4c(N)ncnc43)O[C@H]2n2cnc3c(N)ncnc32)[C@@H](O)[C@H]1OP(=O)(O)O	–
88%	Nc1ncnc2c1ncn2[C@@H]1O[C@H](COP(=O)(O)O[C@@H]2[C@@H](O)[C@@H](COP(=O)(O)O[C@@H]3[C@H](O)[C@@H](COP(=O)(O)O)O[C@H]3n3cnc4c(N)ncnc43)O[C@H]2n2cnc3c(N)ncnc32)[C@H](O)[C@H]1OP(=O)(O)OC[C@H]1O[C@@H](n2cnc3c(N)ncnc32)[C@H](OP(=O)(O)O)[C@@H]1O	EC50 [2]: 393 nM
67%	Nc1ncnc2c1ncn2[C@@H]1O[C@H](COP(=O)(O)O[C@@H]2[C@H](O)[C@@H](COP(=O)(O)O)O[C@H]2n2cnc3c(N)ncnc32)[C@H](O)[C@H]1OP(=O)(O)OC[C@H]1O[C@@H](n2cnc3c(N)ncnc32)[C@H](OP(=O)(O)OC[C@H]2O[C@@H](n3cnc4c(N)ncnc43)[C@H](OP(=O)(O)O)[C@@H]2O)[C@@H]1O	–
100%	Nc1ncnc2c1ncn2[C@@H]1O[C@H](COP(=O)(O)O[C@@H]2[C@H](O)[C@@H](COP(=O)(O)O[C@@H]3[C@H](O)[C@@H](COP(=O)(O)O[C@@H]4[C@H](O)[C@@H](COP(=O)(O)O)O[C@H]4n4cnc5c(N)ncnc54)O[C@H]3n3cnc4c(N)ncnc43)O[C@H]2n2cnc3c(N)ncnc32)[C@@H](O)[C@H]1OP(=O)(O)O	EC50 [2]: 0.9 nM; half-life [3]: 10 h
43%	Nc1ncnc2c1ncn2[C@@H]1O[C@H](COP(=O)(O)O)[C@H](O)[C@H]1OP(=O)(O)OC[C@H]1O[C@@H](n2cnc3c(N)ncnc32)[C@H](OP(=O)(O)OC[C@H]2O[C@@H](n3cnc4c(N)ncnc43)[C@H](OP(=O)(O)OC[C@H]3O[C@@H](n4cnc5c(N)ncnc54)[C@H](OP(=O)(O)O)[C@@H]3O)[C@H]2O)[C@H]1O	–
24%	Nc1ncnc2c1ncn2[C@@H]1O[C@H](COP(=O)(O)O[C@@H]2[C@H](O)[C@@H](COP(=O)(O)O[C@H]3[C@H](O)[C@@H](COP(=O)(O)O[C@H]4[C@H](O)[C@@H](COP(=O)(O)O)O[C@H]4n4cnc5c(N)ncnc54)O[C@H]3n3cnc4c(N)ncnc43)O[C@H]2n2cnc3c(N)ncnc32)[C@@H](O)[C@H]1OP(=O)(O)O	–
40%	Nc1ncnc2c1ncn2[C@@H]1O[C@H](COP(=O)(O)O[C@@H]2[C@H](O)[C@@H](COP(=O)(O)O[C@@H]3[C@H](O)[C@@H](COP(=O)(O)O[C@H]4[C@H](O)[C@@H](COP(=O)(O)O)O[C@H]4n4cnc5c(N)ncnc54)O[C@H]3n3cnc4c(N)ncnc43)O[C@H]2n2cnc3c(N)ncnc32)[C@@H](O)[C@H]1OP(=O)(O)O	–
51%	Nc1ncnc2c1ncn2[C@@H]1O[C@H](COP(=O)(O)O)[C@H](O)[C@H]1OP(=O)(O)OC[C@H]1O[C@@H](n2cnc3c(N)ncnc32)[C@H](OP(=O)(O)OC[C@H]2O[C@@H](n3cnc4c(N)ncnc43)[C@H](OP(=O)(O)OC[C@H]3O[C@@H](n4cnc5c(N)ncnc54)[C@H](OP(=O)(O)O)[C@@H]3O)[C@@H]2O)[C@H]1O	–
37%	Nc1ncnc2c1ncn2[C@@H]1O[C@H](COP(=O)(O)O[C@@H]2[C@H](O)[C@@H](COP(=O)(O)O[C@H]3[C@H](O)[C@@H](COP(=O)(O)O[C@@H]4[C@H](O)[C@@H](COP(=O)(O)O)O[C@H]4n4cnc5c(N)ncnc54)O[C@H]3n3cnc4c(N)ncnc43)O[C@H]2n2cnc3c(N)ncnc32)[C@@H](O)[C@H]1OP(=O)(O)O	–
86%	Nc1ncnc2c1ncn2[C@@H]1O[C@H](COP(=O)(O)O)[C@H](O)[C@H]1OP(=O)(O)OC[C@H]1O[C@@H](n2cnc3c(N)ncnc32)[C@H](OP(=O)(O)OC[C@H]2O[C@@H](n3cnc4c(N)ncnc43)[C@H](OP(=O)(O)OC[C@H]3O[C@@H](n4cnc5c(N)ncnc54)[C@H](OP(=O)(O)O)[C@@H]3O)[C@@H]2O)[C@@H]1O	–
93%	Nc1ncnc2c1ncn2[C@@H]1O[C@H](COP(=O)(O)O)[C@H](O)[C@H]1OP(=O)(O)OC[C@H]1O[C@@H](n2cnc3c(N)ncnc32)[C@H](OP(=O)(O)OC[C@H]2O[C@@H](n3cnc4c(N)ncnc43)[C@H](OP(=O)(O)OC[C@H]3O[C@@H](n4cnc5c(N)ncnc54)[C@H](OP(=O)(O)O)[C@@H]3O)[C@H]2O)[C@@H]1O	EC50 [2]: 323 nM; Stability [4]: Stable
